In ChEMBL document CHEMBL4715736, “Identification of anticancer agents based on the thieno[2,3-b]pyridine and 1H-pyrazole molecular scaffolds” (2016):

What was measured:
Format in all cases: functional
[1] = test system: A549; assay: Growth inhibition of human A549/ATCC cells incubated for 48 hrs by sulforhodamine B assay; settings: for CC50: read-out: LC50 (the source's name)
Outline: (§1)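 NCI Developmental Therapeutics Program NCI60 panel. Compounds that were active in the 10 µM one-dose screen went on to dose–response testing. Growth at each concentration is expressed relative to untreated control (100%). GI50 (concentration giving 50% of maximal inhibition of proliferation) and TGI (concentration giving total growth inhibition) were derived from the curves.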

[2] = test system: MCF7; assay: Growth inhibition of human MCF7 cells incubated for 48 hrs by sulforhodamine B assay; settings: for CC50: read-out: LC50 (the source's name)
Outline: (§2)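 NCI60 panel at the NCI Developmental Therapeutics Program. Only compounds active in the 10 µM screen went to dose-response testing. GI50, the concentration giving 50% of maximal inhibition of proliferation, and TGI, the concentration giving total growth inhibition, were derived from the dose-response curves.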

[3] = test system: LOX IMVI; assay: Growth inhibition of human LOX IMVI cells assessed as cell growth at 0.01 uM incubated for 48 hrs by sulforhodamine B assay relative to control; settings: read-out: Activity
[4] = test system: M14; assay: Growth inhibition of human M14 cells assessed as cell growth at 1 uM incubated for 48 hrs by sulforhodamine B assay relative to control; settings: read-out: Activity
[5] = test system: UACC-257; assay: Growth inhibition of human UACC-257 cells assessed as cell growth at 0.01 uM incubated for 48 hrs by sulforhodamine B assay relative to control; settings: read-out: Activity
[6] = test system: CCRF-CEM; assay: Growth inhibition of human CCRF-CEM cells incubated for 48 hrs by sulforhodamine B assay; outline: as §1
[7] = test system: NCI-H322M; assay: Growth inhibition of human NCI-H322M cells assessed as cell growth at 0.1 uM incubated for 48 hrs by sulforhodamine B assay relative to control; settings: read-out: Activity
[8] = test system: HCC 2998; assay: Growth inhibition of human HCC 2998 cells incubated for 48 hrs by sulforhodamine B assay; settings: for CC50: read-out: LC50 (the source's name)
[9] = test system: SK-MEL-5; assay: Growth inhibition of human SK-MEL-5 cells incubated for 48 hrs by sulforhodamine B assay
Outline: (§3)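 NCI DTP 60-line human tumour panel. Dose-response curves were run only for ligands active in the initial 10 µM screen. GI50 (concentration giving 50% of maximal inhibition of proliferation) and TGI (concentration giving total growth inhibition) were derived from these curves.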

[10] = test system: SW-620; assay: Growth inhibition of human SW-620 cells assessed as cell growth at 0.01 uM incubated for 48 hrs by sulforhodamine B assay relative to control; settings: read-out: Activity
[11] = test system: SK-OV-3; assay: Growth inhibition of human SK-OV-3 cells assessed as cell growth at 0.01 uM incubated for 48 hrs by sulforhodamine B assay relative to control; settings: read-out: Activity
[12] = test system: ACHN; assay: Growth inhibition of human ACHN cells assessed as cell growth at 1 uM incubated for 48 hrs by sulforhodamine B assay relative to control; settings: read-out: Activity
[13] = test system: HOP-62; assay: Growth inhibition of human HOP-62 cells incubated for 48 hrs by sulforhodamine B assay; outline: as §2
[14] = test system: SNB-19; assay: Growth inhibition of human SNB-19 cells incubated for 48 hrs by sulforhodamine B assay; outline: as §3
[15] = test system: MCF7; assay: Growth inhibition of human MCF7 cells assessed as cell growth at 0.1 uM incubated for 48 hrs by sulforhodamine B assay relative to control; settings: read-out: Activity
[16] = test system: MDA-MB-468; assay: Growth inhibition of human MDA-MB-468 cells assessed as cell growth at 0.1 uM incubated for 48 hrs by sulforhodamine B assay relative to control; settings: read-out: Activity
[17] = test system: A498; assay: Growth inhibition of human A498 cells assessed as cell growth at 0.1 uM incubated for 48 hrs by sulforhodamine B assay relative to control; settings: read-out: Activity; outline: as §1
[18] = test system: SK-MEL-2; assay: Growth inhibition of human SK-MEL-2 cells assessed as cell growth at 0.1 uM incubated for 48 hrs by sulforhodamine B assay relative to control; settings: read-out: Activity
[19] = test system: SF-539; assay: Growth inhibition of human SF-539 cells assessed as cell growth at 0.01 uM incubated for 48 hrs by sulforhodamine B assay relative to control; settings: read-out: Activity
[20] = test system: Malme-3M; assay: Growth inhibition of human Malme-3M cells incubated for 48 hrs by sulforhodamine B assay; outline: as §2
[21] = test system: OVCAR-5; assay: Growth inhibition of human OVCAR-5 cells assessed as cell growth at 100 uM incubated for 48 hrs by sulforhodamine B assay relative to control; settings: read-out: Activity
[22] = test system: SNB-75; assay: Growth inhibition of human SNB-75 cells assessed as cell growth at 1 uM incubated for 48 hrs by sulforhodamine B assay relative to control; settings: read-out: Activity
[23] = test system: MCF7; assay: Growth inhibition of human MCF7 cells assessed as cell growth at 0.01 uM incubated for 48 hrs by sulforhodamine B assay relative to control; settings: read-out: Activity
[24] = test system: LOX IMVI; assay: Growth inhibition of human LOX IMVI cells incubated for 48 hrs by sulforhodamine B assay; outline: as §2
[25] = test system: MDA-MB-231; assay: Growth inhibition of human MDA-MB-231 cells assessed as cell growth at 0.1 uM incubated for 48 hrs by sulforhodamine B assay relative to control; settings: read-out: Activity
[26] = test system: IGROV-1; assay: Growth inhibition of human IGROV-1 cells incubated for 48 hrs by sulforhodamine B assay; outline: as §2
[27] = test system: RPMI-8226; assay: Growth inhibition of human RPMI-8226 cells assessed as cell growth at 0.1 uM incubated for 48 hrs by sulforhodamine B assay relative to control; settings: read-out: Activity
[28] = test system: T47D; assay: Growth inhibition of human T47D cells assessed as cell growth at 1 uM incubated for 48 hrs by sulforhodamine B assay relative to control; settings: read-out: Activity
[29] = test system: NCI-H226; assay: Growth inhibition of human NCI-H226 cells incubated for 48 hrs by sulforhodamine B assay; settings: for CC50: read-out: LC50 (the source's name); outline: as §2
[30] = test system: U-251; assay: Growth inhibition of human U-251 cells assessed as cell growth at 0.01 uM incubated for 48 hrs by sulforhodamine B assay relative to control; settings: read-out: Activity
[31] = test system: TK-10; assay: Growth inhibition of human TK-10 cells assessed as cell growth at 1 uM incubated for 48 hrs by sulforhodamine B assay relative to control; settings: read-out: Activity
[32] = test system: OVCAR-4; assay: Growth inhibition of human OVCAR-4 cells assessed as cell growth at 0.1 uM incubated for 48 hrs by sulforhodamine B assay relative to control; settings: read-out: Activity
[33] = test system: NCI/ADR-RES; assay: Growth inhibition of human NCI/ADR-RES cells incubated for 48 hrs by sulforhodamine B assay; settings: for CC50: read-out: LC50 (the source's name); outline: as §2
[34] = test system: SF-295; assay: Growth inhibition of human SF-295 cells incubated for 48 hrs by sulforhodamine B assay; outline: as §3

Cc1ccc(NC(=O)c2sc3nc4c(cc3c2N)C(=O)CCC4)cc1C
GI50 [1]: 0.673 µM
TGI [1]: > 100 µM
CC50 [1]: > 100 µM
GI50 [2]: 0.339 µM
TGI [2]: > 100 µM
CC50 [2]: > 100 µM
growth at 0.01 µM [3]: 97%
growth at 1 µM [4]: 22%
growth at 0.01 µM [5]: 96%
GI50 [6]: 0.334 µM
LC50 [6]: > 100 µM
TGI [6]: ≥ 100 µM
growth at 0.1 µM [7]: 94%
GI50 [8]: 1.4 µM
TGI [8]: > 100 µM
CC50 [8]: > 100 µM
GI50 [9]: 0.376 µM
LC50 [9]: ≥ 100 µM
TGI [9]: 16.4 µM
growth at 0.01 µM [10]: 99%
growth at 0.01 µM [11]: 103%
growth at 1 µM [12]: 46%
GI50 [13]: 0.605 µM
LC50 [13]: > 100 µM
TGI [13]: > 100 µM
GI50 [14]: 0.558 µM
LC50 [14]: > 100 µM
TGI [14]: > 100 µM
growth at 0.1 µM [15]: 86%
growth at 0.1 µM [16]: 83%
growth at 0.1 µM [17]: 78%
growth at 0.1 µM [18]: 90%
growth at 0.01 µM [19]: 97%
LC50 [20]: > 100 µM
TGI [20]: > 100 µM
growth at 100 µM [21]: 31%
growth at 1 µM [22]: -7%
growth at 0.01 µM [23]: 89%
GI50 [24]: 0.716 µM
LC50 [24]: > 100 µM
TGI [24]: > 100 µM
growth at 0.1 µM [25]: 95%
GI50 [26]: 1.09 µM
LC50 [26]: > 100 µM
TGI [26]: > 100 µM
growth at 0.1 µM [27]: 97%
growth at 1 µM [28]: 23%
GI50 [29]: 22.4 µM
TGI [29]: > 100 µM
CC50 [29]: > 100 µM
growth at 0.01 µM [30]: 98%
growth at 1 µM [31]: 52%
growth at 0.1 µM [32]: 82%
GI50 [33]: 0.658 µM
TGI [33]: > 100 µM
CC50 [33]: > 100 µM
GI50 [34]: 0.328 µM
LC50 (concentration killing 50% of cells) [34]: > 100 µM
TGI [34]: > 100 µM

Cc1cccc(NC(=O)c2sc3nc4c(cc3c2N)C(=O)CCC4)c1
GI50 [1]: 0.3 µM
TGI [1]: > 100 µM
CC50 [1]: > 100 µM
GI50 [2]: 0.145 µM
TGI [2]: > 100 µM
CC50 [2]: > 100 µM
growth at 0.01 µM [3]: 97%
growth at 1 µM [4]: 11%
growth at 0.01 µM [5]: 82%
LC50 [6]: > 100 µM
TGI [6]: > 100 µM
growth at 0.1 µM [7]: 84%
GI50 [8]: 0.383 µM
TGI [8]: > 100 µM
CC50 [8]: > 100 µM
GI50 [9]: 0.169 µM
LC50 [9]: > 100 µM
TGI [9]: ≥ 100 µM
growth at 0.01 µM [10]: 94%
growth at 0.01 µM [11]: 90%
growth at 1 µM [12]: 49%
GI50 [13]: 0.331 µM
LC50 [13]: > 100 µM
TGI [13]: ≥ 100 µM
GI50 [14]: 0.403 µM
LC50 [14]: > 100 µM
TGI [14]: > 100 µM
growth at 0.1 µM [15]: 56%
growth at 0.1 µM [16]: 45%
growth at 0.1 µM [17]: 32%
growth at 0.1 µM [18]: 70%
growth at 0.01 µM [19]: 90%
LC50 [20]: > 100 µM
TGI [20]: ≥ 100 µM
growth at 100 µM [21]: -20%
growth at 1 µM [22]: 6%
growth at 0.01 µM [23]: 86%
GI50 [24]: 0.0118 µM
LC50 [24]: > 100 µM
TGI [24]: ≥ 100 µM
growth at 0.1 µM [25]: 76%
GI50 [26]: 0.662 µM
LC50 [26]: > 100 µM
TGI [26]: ≥ 100 µM
growth at 0.1 µM [27]: 94%
growth at 1 µM [28]: 29%
GI50 [29]: 1.09 µM
TGI [29]: > 100 µM
CC50 [29]: > 100 µM
growth at 0.01 µM [30]: 96%
growth at 1 µM [31]: 45%
growth at 0.1 µM [32]: 82%
GI50 [33]: 0.23 µM
TGI [33]: ≥ 100 µM
CC50 [33]: > 100 µM
GI50 [34]: 0.175 µM
LC50 (concentration killing 50% of cells) [34]: > 100 µM
TGI [34]: ≥ 100 µM
